Here are results for nine molecules from ChEMBL document CHEMBL1140228, “Identification of small molecular weight inhibitors of Src homology 2 domain-containing tyrosine phosphatase 2 (SHP-2) via in silico database screening combined with experimental assay” (J Med Chem, 2008).

The target of test [1] is T1, Tyrosine-protein phosphatase non-receptor type 11 (Homo sapiens) (UniProt Q06124).
T1 sequence (whole entry): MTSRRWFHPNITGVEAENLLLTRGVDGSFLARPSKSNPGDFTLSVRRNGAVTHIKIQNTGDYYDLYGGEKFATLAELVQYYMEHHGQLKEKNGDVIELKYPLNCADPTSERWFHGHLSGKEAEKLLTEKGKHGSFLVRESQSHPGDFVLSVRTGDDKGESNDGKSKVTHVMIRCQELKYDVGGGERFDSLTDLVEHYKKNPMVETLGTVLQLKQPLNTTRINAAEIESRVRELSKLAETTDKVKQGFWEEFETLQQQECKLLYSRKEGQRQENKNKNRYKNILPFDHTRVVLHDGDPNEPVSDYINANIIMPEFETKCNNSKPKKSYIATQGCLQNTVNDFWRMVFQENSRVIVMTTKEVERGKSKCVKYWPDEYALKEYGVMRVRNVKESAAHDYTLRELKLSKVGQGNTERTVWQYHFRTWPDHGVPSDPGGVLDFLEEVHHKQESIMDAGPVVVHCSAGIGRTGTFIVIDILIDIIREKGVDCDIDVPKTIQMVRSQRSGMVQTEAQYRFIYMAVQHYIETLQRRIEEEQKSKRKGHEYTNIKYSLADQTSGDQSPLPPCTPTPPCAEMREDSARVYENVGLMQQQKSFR
In words: Inhibition of GST-tagged SHP2. A digest of the protocol: (§1)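 GST-SHP-2 PTP domain (0.5 μg) preincubated 30 min at room temperature with compound or DMSO in 25 mM Tris-HCl pH 7.4, 50 mM NaCl, 5 mM DTT, 2.5 mM EDTA. Orthovanadate (100 μM) served as positive control.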

The target of test [2] is T1, Tyrosine-protein phosphatase non-receptor type 11 (Homo sapiens). In words: Binding affinity to SHP2 PTP domain assessed as quenching of enzyme fluorescence by fluorescence titration assay. The procedure, abridged:
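Tryptophan fluorescence quenching of GST-SHP-2 PTP domain held at 3 μM in 20 mM Tris-HCl pH 7.5, titrated with increasing compound. Excitation 295 nm, emission 360–500 nm. Compound-alone fluorescence subtracted. Intensities are relative, not corrected for detector response.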

Test [3] shares this target. In words: Inhibition of GST-tagged SHP2 at 100 uM. A digest of the protocol: as §1
In test [4] the target is T2, Tyrosine-protein phosphatase non-receptor type 11 (Mus musculus) (UniProt P35235).
T2 sequence (whole entry): T1 sequence (whole entry) with M450V, A550V, K590R
The experiment in a line: Inhibition of EGF-induced SHP2 activation in mouse embryonic fibroblasts by immunocomplex phosphatase assay. The procedure, abridged: (§2)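 WT or SHP-2 D61G/D61G knock-in MEFs starved overnight in serum-free medium, compound (100 μM) for the last 1 h, then EGF 10 min (50 ng/mL in methods, 20 ng/mL in legend). RIPA lysates (500 μg) immunoprecipitated with anti-SHP-2, washed in HNTG, then assayed by malachite green phosphatase assay.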

Test [5] relates to T3, Tyrosine-protein phosphatase non-receptor type 11 (Mus musculus), P35235 [D61G].
T3 sequence (whole entry): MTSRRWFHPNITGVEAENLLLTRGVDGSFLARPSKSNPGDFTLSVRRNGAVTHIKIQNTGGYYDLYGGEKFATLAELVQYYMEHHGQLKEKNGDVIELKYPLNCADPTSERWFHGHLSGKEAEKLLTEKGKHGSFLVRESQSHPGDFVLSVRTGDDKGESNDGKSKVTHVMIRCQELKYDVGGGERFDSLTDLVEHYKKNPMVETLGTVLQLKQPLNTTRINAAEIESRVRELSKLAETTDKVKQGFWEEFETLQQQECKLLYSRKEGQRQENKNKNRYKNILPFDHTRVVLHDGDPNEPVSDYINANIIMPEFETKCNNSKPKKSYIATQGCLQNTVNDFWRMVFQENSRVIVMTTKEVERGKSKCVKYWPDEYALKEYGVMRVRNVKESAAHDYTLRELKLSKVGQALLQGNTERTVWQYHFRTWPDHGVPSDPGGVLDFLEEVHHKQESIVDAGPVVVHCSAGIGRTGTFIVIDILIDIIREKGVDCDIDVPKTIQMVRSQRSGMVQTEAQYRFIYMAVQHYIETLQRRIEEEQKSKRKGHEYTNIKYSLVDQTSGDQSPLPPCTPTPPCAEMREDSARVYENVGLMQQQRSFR
The experiment in a line: Inhibition of EGF-induced SHP2 D61G mutant activation in mouse embryonic fibroblasts by immunocomplex phosphatase assay. A digest of the protocol:
as §2

Test [6] addresses T2, Tyrosine-protein phosphatase non-receptor type 11 (Mus musculus). In words: Inhibition of SHP2 assessed as blockade of IL3-induced ERK1/ERK2 activation in mouse Ba/F3 cells by immunoblotting. As to conditions: BaF3. The test is classed as cell-based. The procedure, abridged: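 Ba/F3 cells deprived of IL-3 for 8 h, treated with compound 1 h before stimulation with IL-3 (2 ng/mL), and harvested at several times. Lysates immunoblotted for phospho-Erk, then stripped and reprobed for pan-Erk as loading control.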

Test [7] relates to BaF3. In words: Antiproliferative activity against IL3-stimulated mouse BA/F3 cells assessed as decrease in cell growth after 72 hrs by MTS assay. The test is classed as functional, cell-based. The procedure, abridged: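 Ba/F3 (IL-3-dependent murine pro-B line) seeded at 2×10⁴ cells/well in RPMI-1640 with 10% FBS and mouse IL-3 (1 ng/mL), plus compound at 100 or 200 μM or DMSO. Cell number read by MTS after 72 h.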

The target in test [8] is T1, Tyrosine-protein phosphatase non-receptor type 11 (Homo sapiens). The experiment in a line: Inhibition of GST-tagged SHP2 at 200 uM. A digest of the protocol:
as §1

Test [9] addresses Tyrosine-protein phosphatase non-receptor type 6 (Homo sapiens) (UniProt P29350). The experiment in a line: Inhibition of GST-tagged SHP1.
Test [10] deals with T4, Tyrosine-protein phosphatase non-receptor type 2 (Homo sapiens) (UniProt P17706).
T4 sequence (whole entry): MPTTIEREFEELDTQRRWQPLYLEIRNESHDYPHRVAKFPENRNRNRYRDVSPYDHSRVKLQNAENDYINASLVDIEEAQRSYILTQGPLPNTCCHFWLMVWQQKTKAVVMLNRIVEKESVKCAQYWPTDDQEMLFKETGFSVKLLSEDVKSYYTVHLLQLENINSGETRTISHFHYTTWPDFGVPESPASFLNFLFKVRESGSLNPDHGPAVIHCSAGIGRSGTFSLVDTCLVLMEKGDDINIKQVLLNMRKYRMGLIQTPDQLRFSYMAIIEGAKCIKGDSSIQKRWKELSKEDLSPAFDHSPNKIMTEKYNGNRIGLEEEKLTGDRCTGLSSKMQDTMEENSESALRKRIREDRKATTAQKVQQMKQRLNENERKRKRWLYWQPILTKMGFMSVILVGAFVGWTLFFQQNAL
The experiment in a line: Inhibition of GST-tagged TC-PTP.

Test [11] has as its target T5, Receptor-type tyrosine-protein phosphatase C (Homo sapiens) (UniProt P08575).
T5 sequence (whole entry): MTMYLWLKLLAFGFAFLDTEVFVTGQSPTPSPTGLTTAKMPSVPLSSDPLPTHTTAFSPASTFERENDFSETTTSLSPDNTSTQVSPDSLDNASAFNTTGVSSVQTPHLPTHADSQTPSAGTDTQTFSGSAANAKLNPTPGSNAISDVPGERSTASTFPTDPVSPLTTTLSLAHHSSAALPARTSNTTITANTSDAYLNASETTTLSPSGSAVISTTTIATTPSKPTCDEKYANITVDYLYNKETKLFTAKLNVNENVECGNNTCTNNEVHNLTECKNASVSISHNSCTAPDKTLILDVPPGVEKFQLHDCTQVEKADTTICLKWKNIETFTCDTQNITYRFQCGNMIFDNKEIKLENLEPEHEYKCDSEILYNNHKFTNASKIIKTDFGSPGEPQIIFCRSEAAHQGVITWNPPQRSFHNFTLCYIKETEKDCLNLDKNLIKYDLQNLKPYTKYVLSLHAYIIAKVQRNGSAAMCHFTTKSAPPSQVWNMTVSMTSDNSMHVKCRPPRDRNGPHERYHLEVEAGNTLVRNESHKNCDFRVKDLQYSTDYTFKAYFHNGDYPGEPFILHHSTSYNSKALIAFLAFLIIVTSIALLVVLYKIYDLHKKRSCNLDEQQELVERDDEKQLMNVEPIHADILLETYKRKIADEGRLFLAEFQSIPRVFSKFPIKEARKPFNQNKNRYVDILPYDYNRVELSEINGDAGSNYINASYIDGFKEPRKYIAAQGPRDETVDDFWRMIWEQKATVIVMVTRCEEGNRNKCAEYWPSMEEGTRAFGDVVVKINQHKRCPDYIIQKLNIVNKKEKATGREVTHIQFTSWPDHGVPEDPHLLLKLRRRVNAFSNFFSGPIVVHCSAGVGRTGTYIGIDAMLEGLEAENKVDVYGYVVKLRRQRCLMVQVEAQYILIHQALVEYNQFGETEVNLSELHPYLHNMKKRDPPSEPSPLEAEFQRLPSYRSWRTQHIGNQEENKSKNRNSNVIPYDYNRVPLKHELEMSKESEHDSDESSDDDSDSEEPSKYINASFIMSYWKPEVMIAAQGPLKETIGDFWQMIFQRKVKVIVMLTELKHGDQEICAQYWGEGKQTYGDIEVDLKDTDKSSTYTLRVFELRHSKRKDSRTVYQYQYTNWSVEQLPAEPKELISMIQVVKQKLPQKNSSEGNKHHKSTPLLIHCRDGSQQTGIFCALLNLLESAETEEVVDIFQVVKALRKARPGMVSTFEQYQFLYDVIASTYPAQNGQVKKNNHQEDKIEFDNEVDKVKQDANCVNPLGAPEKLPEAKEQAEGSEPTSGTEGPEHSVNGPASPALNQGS
In words: Inhibition of GST-tagged CD45.

Positions count from the first letter of the chain named. The source made the active and inactive calls. No cut-off for these calls is given here.

Tyrosine-protein phosphatase non-receptor type 6 (Homo sapiens), sequence (P29350 whole entry): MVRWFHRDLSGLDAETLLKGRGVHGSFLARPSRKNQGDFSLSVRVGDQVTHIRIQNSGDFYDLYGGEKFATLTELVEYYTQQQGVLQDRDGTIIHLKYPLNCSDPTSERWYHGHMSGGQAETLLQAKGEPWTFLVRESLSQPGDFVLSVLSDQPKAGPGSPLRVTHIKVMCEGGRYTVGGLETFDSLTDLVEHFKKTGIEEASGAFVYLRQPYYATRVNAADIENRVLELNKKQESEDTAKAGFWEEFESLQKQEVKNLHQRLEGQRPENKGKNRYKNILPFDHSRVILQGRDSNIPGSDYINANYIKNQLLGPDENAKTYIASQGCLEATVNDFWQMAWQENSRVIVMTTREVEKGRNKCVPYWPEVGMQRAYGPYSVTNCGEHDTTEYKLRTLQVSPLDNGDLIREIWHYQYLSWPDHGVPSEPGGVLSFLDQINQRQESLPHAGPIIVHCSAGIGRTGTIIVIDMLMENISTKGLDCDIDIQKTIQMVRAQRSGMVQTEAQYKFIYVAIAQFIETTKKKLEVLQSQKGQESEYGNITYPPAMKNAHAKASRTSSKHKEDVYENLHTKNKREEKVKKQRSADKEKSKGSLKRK

In the case of `CSc1ccc(C2C(C#N)=C(N)Oc3[nH]nc(-c4ccccc4Cl)c32)cc1` (stereo unspecified), the Activity entry in test [1] was “Dose-dependent effect”. Moreover, in test [2], the outcome was Active.

With `CNC(=S)NNC(=O)c1csc(-c2cccs2)n1`, in test [3], the inhibition (as a rule, the percentage by which the read-out fell short of the control) was 40%. For the same molecule, the Activity result in test [1] was “Dose-dependent effect”.

As for `CCc1ccc(OCC(=O)Nc2ccc(S(N)(=O)=O)cc2)cc1`, in [1], the Activity entry was “Dose-dependent effect”. Also, in test [2], the result was inactive.

For `NC(N)=NN[C@@H]1O[C@H](CO)[C@@H](O)[C@H](O)[C@H]1O`, the Activity result in test [1] was “Dose-dependent effect”. Besides, the result in test [2] was inactive.

As to `Cc1cc(C)c2c(c1)[nH]c1nnc(SCC(=O)NCc3cccs3)nc12`, in test [3], the inhibition came out at 50%. Further, the Activity result in test [1] was “Dose-dependent effect”. Further, the result in test [4], in [5], in test [6] and in [2] was Active.

In test [3], `NS(=O)(=O)c1ccc(CCNC(=O)c2ccc(Cn3c(=S)[nH]c4ccc(Br)cc4c3=O)cc2)cc1` registered an inhibition of 55%. In addition, the Activity result in test [1] is “Dose-dependent effect”. For the same molecule, the outcome in test [4], in [5], in [6], in test [7] and in test [2] was Active.

Consider `CNC(=S)NNC(=O)CSCCS(=O)(=O)c1ccccc1`, for which the Activity result in test [1] is “Dose-dependent effect”. In [2], the result was inactive.

`O=C(CCCn1c(=O)c2cccn2c2cccnc21)NCc1ccccc1F` had an inhibition in [3] of 45%. Further, the Activity entry in test [1] is “Dose-dependent effect”.

Take `NNc1ccc(S(=O)(=O)O)cc1`: the inhibition in test [3] came out at 70%. In addition, the Activity result in [1] is “Dose-dependent effect”. For the same molecule, the outcome in test [8] and in [9] was Active. For the same molecule, the outcome in [10] and in test [11] was inactive.
